In ChEMBL document CHEMBL1143242, “Specific small-molecule activator of Aurora kinase A induces autophosphorylation in a cell-free system” (J Med Chem, 2008):
Active and inactive are the calls of the source. No cut-off for these calls is given here.

T1: Aurora kinase A (Homo sapiens) (UniProt O14965)
T1 sequence (whole entry): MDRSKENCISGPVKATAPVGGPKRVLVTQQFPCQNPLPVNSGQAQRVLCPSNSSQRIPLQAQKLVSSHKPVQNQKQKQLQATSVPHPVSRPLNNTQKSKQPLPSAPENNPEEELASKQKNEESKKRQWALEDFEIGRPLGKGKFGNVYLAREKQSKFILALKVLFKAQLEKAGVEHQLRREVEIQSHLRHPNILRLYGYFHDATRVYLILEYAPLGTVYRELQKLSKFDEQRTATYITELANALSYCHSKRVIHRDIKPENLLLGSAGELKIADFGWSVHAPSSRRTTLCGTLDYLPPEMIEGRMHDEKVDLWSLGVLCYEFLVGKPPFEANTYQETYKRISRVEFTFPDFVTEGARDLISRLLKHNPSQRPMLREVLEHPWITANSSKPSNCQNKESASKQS

B1: Aurora kinase A (Homo sapiens), O14965 (protein)
chain: T1 sequence (whole entry)

Columns and labels:
[1] = molecular target: T1, Aurora kinase A (Homo sapiens); experiment: Binding affinity to human AURA expressed in baculovirus in presence of anacardic acid
How it was run: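 Baculovirus-expressed, C-terminally His6-tagged AURA purified on Ni-NTA. Intrinsic fluorescence quenching was read at 301 nm (excitation 280 nm), with inner-filter correction. Ka came from double-reciprocal FR and the Chipman method.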

[2] = molecular target: T1, Aurora kinase A (Homo sapiens); experiment: Binding affinity to human AURA expressed in baculovirus
How it was run: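 Baculovirus-expressed, C-terminally His6-tagged AURA purified on Ni-NTA. Excitation was at 280 nm and quenching of intrinsic fluorescence was read at 301 nm, with inner-filter correction. FR came from a double-reciprocal plot, and Ka was calculated by the Chipman method.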

[3] = molecular target: T1, Aurora kinase A (Homo sapiens); experiment: Activation of human AURA mediated histone H3 phosphorylation by phosphoimager analyzer
How it was run: (§1)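 Compound (5–50 µM, in DMSO) preincubated 5 min at 30 °C, then [γ-32P]ATP added for 10 min. 25% TCA precipitation, 15% SDS-PAGE, autoradiography; phosphoimager quantitation of relative intensity versus DMSO control.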

[4] = molecular target: Aurora kinase B (Homo sapiens) (UniProt Q96GD4); experiment: Activation of human AURB autophosphorylation activity
Chain of Aurora kinase B (Homo sapiens) (Q96GD4 whole entry): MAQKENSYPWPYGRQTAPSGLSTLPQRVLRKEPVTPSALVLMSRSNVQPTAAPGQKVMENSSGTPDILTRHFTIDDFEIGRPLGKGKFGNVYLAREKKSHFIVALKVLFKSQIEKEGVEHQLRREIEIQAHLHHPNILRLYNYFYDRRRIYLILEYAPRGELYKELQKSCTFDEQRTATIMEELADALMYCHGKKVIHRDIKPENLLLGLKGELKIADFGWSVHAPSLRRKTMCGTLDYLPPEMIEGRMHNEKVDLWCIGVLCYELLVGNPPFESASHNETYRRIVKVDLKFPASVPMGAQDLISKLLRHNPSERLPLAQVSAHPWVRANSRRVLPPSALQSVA
How it was run: (§2)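 Autophosphorylation read from the same gels: 1.5 µg histone H3 with AURA (40 ng) or AURB (120 ng) and [γ-32P]ATP, with or without compound at 25 and 50 µM in DMSO. Reactions precipitated with 25% TCA, resolved on 15% SDS-PAGE, then autoradiographed.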

[5] = molecular target: T1, Aurora kinase A (Homo sapiens); experiment: Activation of human AURA autophosphorylation activity; how it was run: as §2
[6] = molecular target: T1, Aurora kinase A (Homo sapiens); experiment: Activation of human AURA activity expressed in baculovirus cells by time course assay
[7] = molecular target: Aurora kinase B (Homo sapiens) (UniProt Q96GD4); experiment: Activation of human AURB mediated histone H3 phosphorylation by phosphoimager analyzer; how it was run: as §1
[8] = molecular target: T1, Aurora kinase A (Homo sapiens); experiment: Activation of human AURA assessed as histone H3 phosphorylation; how it was run: as §1
[9] = molecular target: T1, Aurora kinase A (Homo sapiens); experiment: Binding affinity to human AURA expressed in baculovirus in presence of ATP
[10] = substrate: C=CC/C=C\C/C=C\CCCCCCCc1cccc(O)c1C(=O)O; experiment: Activity of human AURA expressed in baculovirus at 50 uM by phosphorimager analyzer; how it was run: as §1
[11] = substrate: C=CC/C=C\C/C=C\CCCCCCCc1cccc(O)c1C(=O)O; experiment: Ratio of Kcat for human AURA to Km for human AURA
How it was run: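 AURA kinase assay with H3 substrate, with increasing [γ-32P]ATP (2.5–15 µM) in the presence of DMSO or 50 µM compound; 5 min 30 °C preincubation, 10 min reaction, TCA precipitation, PAGE and phosphoimager quantitation. Km, Vmax and kcat fitted from activity against ATP concentration.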

| Molecule | Ka [1] [nM⁻¹] | Ka [2] [µM⁻¹] | Activity [3] | Activity [4] | Activity [5] | Activity [6] | Activity [7] | Activity [8] | Ka [9] [µM⁻¹] | Km [10] [mM] | Vmax [10] [mmol/min/mg] | kcat [10] [s⁻¹] | kcat/Km [11] [M⁻¹ s⁻¹] |
| --- | --- | --- | --- | --- | --- | --- | --- | --- | --- | --- | --- | --- | --- |
| Nc1ncnc2c1ncn2[C@@H]1O[C@H](COP(=O)(O)OP(=O)(O)OP(=O)(O)O)[C@@H](O)[C@H]1O | 27.5 | 5.7 |  |  |  |  |  |  |  |  |  |  |  |
| C=CC/C=C\C/C=C\CCCCCCCc1cccc(O)c1C(=O)O |  | 5.2 | Active | inactive | Active | Active | inactive | Dose-dependent effect | 10.1 |  |  |  |  |
| B1 |  |  |  |  |  |  |  |  |  | 40.2 | 62.5 | 282 | 6990 |
